An excerpt weighted towards active compounds, which were near 4.6% of everything screened.
UCH37 inh: inhibitors of human deubiquitinating enzyme UCH37; 0.33% of 330,000 active; Q9Y5K5; inhibition, % (no concentration beside the values); purified proteasome/UCH37, Ub-AMC cleavage fluorescence;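 active means mean inhibition over replicate wells above about 20%, limit read from the data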;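 further: 0% = compound-free wells with enzyme and 100% = wells lacking proteasome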
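Assay system: Proteasome-bound UCH37. Buffer or medium: pH 7.4 Tris-HCl (50 mM) with ovalbumin, ATP-MgCl2, DTT. Incubation: 30 min preincubation with enzyme, 25 min cleavage at room temperature. Measured by: fluorescence, ex 355 nm, em 460 nm. Read-out basis: percent inhibition. Control set: wells without proteasome as full block, compound-free enzyme plus substrate as uninhibited.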
Rtt109 HAT inh: inhibitors of Candida albicans Rtt109/Vps75 histone acetyltransferase. 0.16% of 330,000 active. AID 540336. inhibition, % at 34.9 µM. purified Rtt109/Vps75, ThioGlo CoA-SH fluorescence, 4 h;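 active means inhibition of at least 50% in every replicate; inconclusive means best replicate reaches 50% inhibition but some replicates fall short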
ALR inh: inhibitors of human sulfhydryl oxidase ALR; P55789; 3.8% of 290,000 active; inhibition, % (test concentration not listed); purified ALR, DTT oxidation, H2O2 HRP-luminol luminescence;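 active means mean replicate inhibition above about 79%, with every replicate also reaching it, limit read from the data; inconclusive means only one of the two criteria met; inactive means mean below limit and not every replicate reaching it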
Target sequence (P55789 whole entry, looked up): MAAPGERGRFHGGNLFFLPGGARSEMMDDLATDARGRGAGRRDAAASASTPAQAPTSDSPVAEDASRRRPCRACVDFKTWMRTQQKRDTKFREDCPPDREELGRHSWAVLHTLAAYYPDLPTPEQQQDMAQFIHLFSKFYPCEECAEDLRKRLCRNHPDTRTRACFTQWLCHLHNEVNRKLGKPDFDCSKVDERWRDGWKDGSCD
FAS TE block: FAS thioesterase (human) inhibition; P49327; recombinant FAS-TE, OMFH fluorogenic substrate, fluorescence endpoint; inhibition, % at 15 µM; 0.67% of 360,000 active;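 active means compounds whose normalised, plate-corrected inhibition of enzyme fluorescence in the single-dose primary screen is 50% or more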;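 further: 0% = DMSO with enzyme and 100% = substrate without enzyme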
PfM18AAP inh-1: blocks P. falciparum M18 aspartyl aminopeptidase | 1.2% of 290,000 active | inhibition, % at 7.35 µM | recombinant PfM18AAP, H-Glu-NHMec fluorogenic cleavage;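 active means inhibition above the campaign mean inhibition over all tested compounds plus 3 SD, cut at about 28% in these data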;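 further: 0% = plate median of test compound wells and 100% = 2 mM ZnCl2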
HDAC3 inhib: inhibitors of human histone deacetylase 3. inhibition, % at 8.3 µM. recombinant HDAC3, fluorogenic peptide/trypsin coupled, fluorescence. O15379. 0.15% of 320,000 active. AID 2718; in the data active means inhibition above about 26%, passing the limit was not always enough; inconclusive means no clear call, values can overlap the other calls
Target sequence (O15379 whole entry, looked up): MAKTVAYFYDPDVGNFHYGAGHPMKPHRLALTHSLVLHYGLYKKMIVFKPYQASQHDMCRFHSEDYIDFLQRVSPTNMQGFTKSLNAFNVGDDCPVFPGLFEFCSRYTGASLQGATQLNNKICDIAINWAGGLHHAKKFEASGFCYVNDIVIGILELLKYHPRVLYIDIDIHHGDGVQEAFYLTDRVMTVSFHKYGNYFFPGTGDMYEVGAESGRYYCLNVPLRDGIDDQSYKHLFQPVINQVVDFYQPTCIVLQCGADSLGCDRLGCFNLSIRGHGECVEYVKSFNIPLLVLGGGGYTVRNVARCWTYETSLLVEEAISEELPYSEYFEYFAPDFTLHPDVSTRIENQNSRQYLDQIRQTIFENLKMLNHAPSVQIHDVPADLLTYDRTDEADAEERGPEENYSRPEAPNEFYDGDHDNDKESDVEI
PfM18AAP inh-2: PfM18AAP inhibition, confirmation; shares compounds with PfM18AAP inh-1; recombinant PfM18AAP, H-Glu-NHMec fluorogenic cleavage; inhibition, % at 7.35 µM; 28% of 2,400 active; AID 2170;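 active means mean inhibition over replicate wells above the hit cutoff set for the earlier primary screen, cut at about 29% in these data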;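 further: 0% = median of test compound wells and 100% = 2 mM ZnCl2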
CTSL1 counter: Cathepsin L (human) inhibition, confirmation; 2,400 tested, under 10 active; inhibition, % at 5.96 µM; purified cathepsin L1, Z-Leu-Arg-MCA fluorescence; shares compounds with PfM18AAP inh-1;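 active means average inhibition across replicates above the hit cutoff set in the earlier primary screen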;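 further: 0% = median of test compound wells and 100% = Z-Phe-Ala-diazomethylketone 1 µM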
An asterisk follows results filed as active.

Results for CCOc1ccc(NC(=S)Nc2ccc3nsnc3c2)cc1 ?
UCH37 inh: 13.9; Rtt109 HAT inh: -2.7; ALR inh: 14.5; FAS TE block: 9.9; PfM18AAP inh-1: 14.4; HDAC3 inhib: 11.1

How did CCCC(=O)Nc1ccc(C(=O)N/N=C2\CC(=O)CC(C)(C)C2)cc1 do in these assays?
Rtt109 HAT inh: -11.4; ALR inh: 16.0; FAS TE block: -7.9; PfM18AAP inh-1: 39.0*; HDAC3 inhib: 5.7; PfM18AAP inh-2: -3.0; CTSL1 counter: 2.7

Results for COC(C(=O)Nc1ccc(F)cc1F)c1ccccc1 (stereo unspecified) ?
UCH37 inh: -0.9; Rtt109 HAT inh: -6.3; ALR inh: -1.3; FAS TE block: -13.3; PfM18AAP inh-1: 6.5; HDAC3 inhib: 3.3

What do the screens show for `O=C(CSc1nccc(=O)[nH]1)c1c[nH]c2ccccc12`?
UCH37 inh: 2.4; Rtt109 HAT inh: 2.0; ALR inh: -5.7; FAS TE block: -6.6; PfM18AAP inh-1: -19.1

What do the screens show for `COc1cccc(N2C(=O)C(CC(=O)Nc3ccc(F)cc3)N(C3CCCCC3)C2=O)c1` (stereo unspecified)?
UCH37 inh: 2.2; Rtt109 HAT inh: -5.4; ALR inh: -2.5; FAS TE block: 5.1; PfM18AAP inh-1: -15.0; HDAC3 inhib: -2.5

How did Cn1cnnc1SCC(=O)Nc1sc2c(c1C#N)CCCCC2 do in these assays?
UCH37 inh: 2.9; Rtt109 HAT inh: -0.9; ALR inh: 12.3; FAS TE block: -3.9; PfM18AAP inh-1: 7.3; HDAC3 inhib: 4.4

How did CCOC(=O)CN1C(=O)S/C(=C/c2ccc(OC)c([N+](=O)[O-])c2)C1=O do in these assays?
UCH37 inh: 2.5; ALR inh: -1.4; FAS TE block: 29.7; PfM18AAP inh-1: -6.2; HDAC3 inhib: -3.1

How did CCc1cccc(CC)c1NC(=S)NCCc1ccc(O)c(O)c1 do in these assays?
UCH37 inh: 2.9; Rtt109 HAT inh: 1.3; ALR inh: 68.7; FAS TE block: -4.2; PfM18AAP inh-1: 64.7*; HDAC3 inhib: inconclusive; PfM18AAP inh-2: 39.6*; CTSL1 counter: -8.6

Results for CC(/C=C/c1cccc([N+](=O)[O-])c1)=NNC(=O)c1cccnc1 ?
UCH37 inh: 7.8

How did Cn1ccc(C(=O)NC(=S)Nc2ccc([N+](=O)[O-])cc2O)n1 do in these assays?
UCH37 inh: 12.4; Rtt109 HAT inh: -0.9; ALR inh: 15.4; FAS TE block: 3.5; PfM18AAP inh-1: 34.0*; HDAC3 inhib: 6.9; PfM18AAP inh-2: 41.0*; CTSL1 counter: -4.4

What do the screens show for `COc1ccc(C2CC(c3ccc(Br)cc3)=NN2C(=S)Nc2ccccc2)cc1` (stereo unspecified)?
UCH37 inh: 6.9; Rtt109 HAT inh: -1.7; ALR inh: -5.7; FAS TE block: 25.9; PfM18AAP inh-1: 41.8*; HDAC3 inhib: -4.0; PfM18AAP inh-2: -19.8; CTSL1 counter: 9.4

How did Cc1ccc(-c2cc(C(=O)N3CCCc4ccccc43)c3ccccc3n2)cc1 do in these assays?
UCH37 inh: 0.1; Rtt109 HAT inh: 0.9; ALR inh: -30.9; FAS TE block: 34.9; PfM18AAP inh-1: -16.8; HDAC3 inhib: 7.1

What do the screens show for `CCn1c(=O)n(CC)c2cc(N3CCCC3)c(NC(=O)c3ccc(F)cc3)cc21`?
Rtt109 HAT inh: 1.4; ALR inh: 99.5*; FAS TE block: -0.7; PfM18AAP inh-1: 34.9*; HDAC3 inhib: 5.1; PfM18AAP inh-2: -54.0; CTSL1 counter: 5.1

What do the screens show for `FC(F)(F)c1cccc(N2CCN(Cc3cccnc3)CC2)c1`?
UCH37 inh: 0.4; Rtt109 HAT inh: 4.9; ALR inh: 12.8; FAS TE block: -5.2; PfM18AAP inh-1: -12.6; HDAC3 inhib: 4.5

How did COc1ccc(CCNC(=O)CSc2ncn[nH]2)cc1 do in these assays?
UCH37 inh: 3.4; Rtt109 HAT inh: -1.9; ALR inh: -0.6; FAS TE block: -6.9; PfM18AAP inh-1: -4.2; HDAC3 inhib: 2.4

How did O=C(Oc1ccc(C(=S)N2CCCCC2)cc1)c1ccccc1 do in these assays?
UCH37 inh: 3.5; Rtt109 HAT inh: 15.3; ALR inh: -10.9; FAS TE block: 7.4; PfM18AAP inh-1: 36.6*; HDAC3 inhib: -5.2; PfM18AAP inh-2: 5.3; CTSL1 counter: 1.6

Results for S=C(NCCc1ccccc1)NN=Cc1cccs1 ?
UCH37 inh: 2.8

Results for CC1(C)CC(=O)C/C(=N\NC(=S)NCc2ccccc2)C1 ?
Rtt109 HAT inh: 1.6; ALR inh: 8.6; FAS TE block: -3.3; PfM18AAP inh-1: 43.4*; HDAC3 inhib: 3.6; PfM18AAP inh-2: 37.7*; CTSL1 counter: 2.2

Results for O=[N+]([O-])c1cccc(C(=Nc2ccccc2)NO)c1 ?
UCH37 inh: -0.6; Rtt109 HAT inh: -4.2; ALR inh: 60.4; FAS TE block: -3.5; PfM18AAP inh-1: 12.5; HDAC3 inhib: inconclusive

What do the screens show for `C(=N\Nc1ccc2nncn2n1)/c1ccccn1`?
Rtt109 HAT inh: 21.7; ALR inh: 31.5; FAS TE block: -8.7; PfM18AAP inh-1: 41.0*; HDAC3 inhib: 3.0; PfM18AAP inh-2: -5.0; CTSL1 counter: -4.8

What do the screens show for `Cc1cc(C)c2c(N)c(C(=O)NNC(=O)c3ccccc3)sc2n1`?
UCH37 inh: -119.5; Rtt109 HAT inh: 6.6; ALR inh: 20.8; FAS TE block: -6.1; PfM18AAP inh-1: 43.6*; HDAC3 inhib: -9.8; PfM18AAP inh-2: 11.8; CTSL1 counter: -0.6

How did O=[N+]([O-])c1cc(C=NN2CCOCC2)cs1 do in these assays?
UCH37 inh: 6.5

How did COC(=O)c1ccc(-n2c(C)cc(C=NNc3nc(C)cc(=O)[nH]3)c2C)cc1 do in these assays?
UCH37 inh: -21.4

How did O=C(CN1C(=O)/C(=C/c2ccco2)SC1=S)NC1CCS(=O)(=O)C1 (stereo unspecified) do in these assays?
UCH37 inh: 10.1; Rtt109 HAT inh: 3.5; ALR inh: -2.2; FAS TE block: -6.5; PfM18AAP inh-1: 39.1*; HDAC3 inhib: 6.5; PfM18AAP inh-2: -19.4; CTSL1 counter: 5.3

What do the screens show for `O=C1CSC(=S)N1/N=C/c1cccnc1`?
Rtt109 HAT inh: 33.7; FAS TE block: -6.2; PfM18AAP inh-1: 35.2*; HDAC3 inhib: 0.5; PfM18AAP inh-2: 11.2; CTSL1 counter: 0.1

Results for NCCc1ccc(O)c(O)c1 ?
UCH37 inh: 2.0; Rtt109 HAT inh: 3.7; ALR inh: 98.7*; FAS TE block: -0.8; PfM18AAP inh-1: 72.7*; HDAC3 inhib: -1.7; PfM18AAP inh-2: 66.1*; CTSL1 counter: -3.5

Results for COc1cc([N+](=O)[O-])cc(/C=N/NC(=O)c2cc(-c3ccccc3)nc3ccccc23)c1O ?
ALR inh: -0.4; FAS TE block: 19.3; PfM18AAP inh-1: -7.9; HDAC3 inhib: -1.6

How did C/C(=N\Nc1ccc2nncn2n1)c1ccco1 do in these assays?
Rtt109 HAT inh: 4.1; ALR inh: 25.2; FAS TE block: -8.1; PfM18AAP inh-1: 44.7*; HDAC3 inhib: 1.7; PfM18AAP inh-2: 19.0; CTSL1 counter: 1.2

What do the screens show for `C/C(=N\Nc1ccc2nncn2n1)c1ccccn1`?
ALR inh: -1.7; FAS TE block: -0.7; PfM18AAP inh-1: 40.0*; HDAC3 inhib: 3.1; PfM18AAP inh-2: -19.7; CTSL1 counter: 0.1
